Data on one compound can be found in publication PMC7036014 (Molecular cell, 2019).

Assay [1] deals with PGC-1α activity, primary hepatocytes. Description: PGC-1α luciferase reporter assay in primary hepatocytes. Format: cell-based, mouse. To be noted: hepatocytes preloaded with fatty acid.
The target of assay [2] is T1, recombinant full-length murine PLIN5 (Mus musculus, UniProt Q8BVZ1).
T1 sequence (Q8BVZ1 1-463): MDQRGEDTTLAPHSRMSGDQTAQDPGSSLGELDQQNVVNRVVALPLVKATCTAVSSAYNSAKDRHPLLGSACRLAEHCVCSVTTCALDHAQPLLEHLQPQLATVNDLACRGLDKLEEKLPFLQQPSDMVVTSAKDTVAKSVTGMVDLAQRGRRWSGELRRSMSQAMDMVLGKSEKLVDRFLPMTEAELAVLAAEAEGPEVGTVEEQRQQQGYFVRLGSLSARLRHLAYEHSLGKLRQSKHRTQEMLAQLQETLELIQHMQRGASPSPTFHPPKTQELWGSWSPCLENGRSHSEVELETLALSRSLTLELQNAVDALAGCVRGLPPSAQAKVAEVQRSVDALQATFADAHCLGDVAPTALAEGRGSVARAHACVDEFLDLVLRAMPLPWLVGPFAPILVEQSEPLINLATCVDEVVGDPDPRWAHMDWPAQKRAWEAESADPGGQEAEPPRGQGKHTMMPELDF
The assay is described as follows: Intrinsic tryptophan fluorescence quenching binding assay, PLIN5. The method in brief: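 Protein at 150 nM in 10 mM NaH2PO4, pH 7.5, titrated with ethanolic fatty acid. Excitation 295 nm, emission scanned 300–400 nm. Signal corrected for buffer-plus-ligand background. ΔF (F0−F) plotted against ligand to give a saturation curve. Kd taken from linear regression of the double-reciprocal transform. PLIN5: untagged full-length murine recombinant protein, n=4.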

Assay [3] deals with T2, PLIN5 (Mus musculus, UniProt Q8BVZ1).
T2 sequence (Q8BVZ1 1-463): T1 sequence (Q8BVZ1 1-463)
Description: 1,8-ANS displacement assay, PLIN5. Format: binding, murine. The method in brief: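 Untagged recombinant PLIN5 (His-MBP tag removed by TEV protease) at 1 μM with 500 nM 1,8-ANS in 50 mM sodium phosphate, pH 7.5, 25°C. Competitor lipids added in increasing amounts, each mixed 60 s before reading fluorescence. I50 taken from the normalized displacement curve. Ki = I50/(1+[L]/KD), using the ANS KD from a Scatchard analysis of a protein titration.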

Assay [4] has as its target T3, SIRT1 (Homo sapiens, UniProt Q96EB6).
T3 sequence (Q96EB6 1-747): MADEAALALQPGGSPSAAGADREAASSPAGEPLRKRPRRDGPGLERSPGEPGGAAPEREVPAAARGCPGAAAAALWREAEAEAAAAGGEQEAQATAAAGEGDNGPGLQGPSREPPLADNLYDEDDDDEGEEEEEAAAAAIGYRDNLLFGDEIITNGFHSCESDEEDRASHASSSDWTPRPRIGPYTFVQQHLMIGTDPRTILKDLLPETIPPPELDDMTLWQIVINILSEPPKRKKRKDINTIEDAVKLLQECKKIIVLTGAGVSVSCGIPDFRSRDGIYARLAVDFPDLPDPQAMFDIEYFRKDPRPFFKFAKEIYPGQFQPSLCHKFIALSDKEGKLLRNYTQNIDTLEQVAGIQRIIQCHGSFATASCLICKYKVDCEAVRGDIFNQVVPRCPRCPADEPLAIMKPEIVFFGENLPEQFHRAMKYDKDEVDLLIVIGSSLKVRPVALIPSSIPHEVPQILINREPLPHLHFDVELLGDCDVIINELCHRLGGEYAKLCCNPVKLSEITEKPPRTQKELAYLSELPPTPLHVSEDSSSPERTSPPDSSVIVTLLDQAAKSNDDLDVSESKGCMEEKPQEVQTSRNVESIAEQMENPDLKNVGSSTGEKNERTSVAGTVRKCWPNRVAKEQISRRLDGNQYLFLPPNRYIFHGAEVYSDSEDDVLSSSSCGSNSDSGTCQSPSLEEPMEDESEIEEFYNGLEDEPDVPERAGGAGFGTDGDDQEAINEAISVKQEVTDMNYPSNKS
Description: 1,8-ANS displacement assay, SIRT1. Format: binding.

Assay [5] concerns PGC-1α activity, MEFs. Description: PGC-1α luciferase reporter assay in MEFs. Format: cell-based, mouse.
Assay [6] has as its target T3, SIRT1. The assay is described as follows: Intrinsic tryptophan fluorescence quenching binding assay, SIRT1.

What is called Kd is the equilibrium constant for the complex coming apart. A word on the Ki: it is the equilibrium dissociation constant of an inhibitor or competing ligand from its target. Lower therefore signals tighter binding. As to `CCCCCCCC/C=C\CCCCCCCC(=O)O` [18:1, oleic acid], the “PGC-1α activity response to cAMP and protein overexpression” value in assay [1] was “further enhanced”. Moreover, the results for the Kd in assay [2] and in assay [6] were 89 ± 2 nM and 81 ± 9 nM, respectively. Moreover, in assay [2] (tryptophan fluorescence), the “binding curve, PLIN5” value was “Saturable binding curves”. Moreover, the figures for the Ki in assay [3] and in assay [4] were 4 ± 0.13 µM and 5.6 ± 0.12 µM, respectively. The “basal PGC-1α activity, acute exposure” value in assay [5] (6 hrs, 500 μM 18:1) was “increased”. Further, the “requirement of PKA-stimulated lipolysis for activation of PGC-1α” value in assay [5] (PKA or ATGL inhibitors) was “required”. Besides, the “regulation of PGC-1α activity in MEFs lacking Sirt1” value in assay [5] (Sirt1 knockout MEFs) is listed as “SIRT1 was required”. In assay [5] (Sirt1 knockout MEFs + human Sirt1), the “activation of PGC-1α in Sirt1 knockout cells rescued with GFP tagged human Sirt1” value is on record as “restored”. In assay [5] (acute and overnight loading vs non-loaded cells, isoproterenol/IBMX), the “PGC-1α activity upon stimulation of β-adrenergic signaling” value is given as “enhanced”. Moreover, the “PGC-1α activity with cAMP, individual fatty acid loading” value in assay [5] (vs non-loaded or 18:0/16:0 loaded cells) was “synergized with cAMP”.
